Data taken from ChEMBL document CHEMBL1156338 (J Med Chem, 2010).
pIC50, pKd, pKi: −log10 of the molar value.

Legend:
Rattus norvegicus [1] = experiment: Antiarthritic activity against porcine type 2 collagen-induced arthritis in po dosed Lewis rat model assessed as reduction of paw swelling administered qd for 7 days relative to control; type: functional
Summary of the method: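 Arthritis induced by intradermal porcine type II collagen emulsified 1:1 in incomplete Freund's adjuvant; rats grouped at disease onset (day 0, 10-12 days after immunization). Oral dosing once daily for 7 days in vehicle 15% HPBCD, 1% HPMC, 1% Pluronic F68, pH 2.2.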

[2] = Clearance in Sprague-Dawley rat at 2 mg/kg, iv; type: ADME, organism-based; set-up: dose 2 mg/kg, route intravenous; conditions: in vivo
[3] = target: T1, Mitogen-activated protein kinase 11 (Homo sapiens, UniProt Q15759); experiment: Binding affinity to p38beta
in vitro = conditions: human, Caco-2
[4] = target: T2, Nuclear receptor subfamily 1 group I member 2 (Homo sapiens, UniProt O75469); experiment: Transactivation of human PXR expressed in HepG2 cells at 10 uM after 24 hrs by luciferase reporter gene assay relative to rifampin; type: cell-based; conditions: hepg2, 24 h
T2 sequence (O75469 whole entry): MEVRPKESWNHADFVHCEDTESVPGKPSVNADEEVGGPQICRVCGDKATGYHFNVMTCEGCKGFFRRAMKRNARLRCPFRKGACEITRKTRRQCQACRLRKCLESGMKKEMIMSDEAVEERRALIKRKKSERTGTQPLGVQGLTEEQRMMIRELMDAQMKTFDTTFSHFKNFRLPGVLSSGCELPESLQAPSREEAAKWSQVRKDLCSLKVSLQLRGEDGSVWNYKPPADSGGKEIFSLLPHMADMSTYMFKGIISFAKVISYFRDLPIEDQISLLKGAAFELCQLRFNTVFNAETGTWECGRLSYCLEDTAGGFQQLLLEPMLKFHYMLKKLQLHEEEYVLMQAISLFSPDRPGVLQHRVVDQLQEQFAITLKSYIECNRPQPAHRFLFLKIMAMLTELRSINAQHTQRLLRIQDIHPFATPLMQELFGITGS
Summary of the method: (§1)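 HepG2 cells transfected with a CYP3A4-promoter luciferase reporter and human PXR cDNA. Compound added from DMSO stocks to final 2 and 10 μM in buffer and incubated 24 h. Luciferase activity read by chemiluminescence and reported as percent of the rifampin (10 μM) positive control.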

Cytochrome P450 2D6 = Cytochrome P450 2D6 (Homo sapiens, UniProt P10635); experiment: Inhibition of CYP2D6 in human liver microsomes; type: ADME, Microsome
[5] = Plasma protein binding in rat by ultrafiltration method; type: ADME, cell-free; conditions: read-out: PPB (converted)
Rattus norvegicus [6] = experiment: Inhibition of MAPKAP2 phosphorylation in porcine type 2 collagen-induced arthritis Lewis rat ankles at 0.01 to 1 mg/kg, po by Western blotting; type: functional; conditions: dose mg/kg 0.01-1
Summary of the method: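 Oral dosing once daily for 7 days in collagen-induced arthritic Lewis rats, vehicle 15% HPBCD, 1% HPMC, 1% Pluronic F68, pH 2.2. Ankles (n = 2/group) frozen at sacrifice, pulverized and lysed; 15 μg protein per lane for Western blot with phospho-MK2 antibody. Signal normalized to Akt and expressed as percent of vehicle-treated arthritic control.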

[7] = target: T3, Mitogen-activated protein kinase 12 (Homo sapiens, UniProt P53778); experiment: Inhibition of p38-gamma
T3 sequence (P53778 whole entry): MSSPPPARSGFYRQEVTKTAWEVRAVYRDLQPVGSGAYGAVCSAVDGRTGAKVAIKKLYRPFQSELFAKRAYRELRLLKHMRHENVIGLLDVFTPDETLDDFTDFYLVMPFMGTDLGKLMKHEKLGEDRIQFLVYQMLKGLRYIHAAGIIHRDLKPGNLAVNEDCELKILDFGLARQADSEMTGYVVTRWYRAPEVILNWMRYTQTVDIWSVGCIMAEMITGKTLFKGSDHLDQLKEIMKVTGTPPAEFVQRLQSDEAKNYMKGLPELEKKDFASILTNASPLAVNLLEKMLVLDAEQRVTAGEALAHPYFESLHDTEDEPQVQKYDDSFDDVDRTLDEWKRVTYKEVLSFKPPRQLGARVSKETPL

[8] = AUC (0 to infinity) in Sprague-Dawley rat at 2 mg/kg, po; type: ADME, organism-based; set-up: time infinity, dose 2 mg/kg, route oral; conditions: plasma
[9] = target: T4, RAF proto-oncogene serine/threonine-protein kinase (Homo sapiens, UniProt P04049); experiment: Binding affinity to RAF1
THP-1 = experiment: Inhibition of LPS-induced TNFalpha production in human THP1 cells after 3 hrs; type: functional, cell-based; conditions: Homo sapiens, THP-1, 3 h; read-out: IC50
Summary of the method: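 THP-1 cells at 1.5 x 10^6/mL in RPMI 1640, 10% heat-inactivated FBS, NEAA, 30 μM βME. 3-fold serial compound dilutions in DMSO, then LPS stimulation for 3 h at 37 C, 5% CO2. Secreted TNF-alpha read by electrochemiluminescent immunoassay; percent of DMSO control; IC50 is the mean of at least three independent curves.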

[10] = AUC (0 to 24 hrs) in porcine type 2 collagen-induced arthritis Lewis rat model at 0.01 to 1 mg/kg, po; type: ADME, organism-based; set-up: dose 0.01-1 mg/kg, route oral; conditions: in vivo
Cytochrome P450 2B6 = target: T5, Cytochrome P450 2B6 (Homo sapiens, UniProt P20813); experiment: Induction of CYP2B6 in human hepatocytes at 25 uM; type: ADME, cell-based, Hepatocyte
T5 sequence (P20813 whole entry): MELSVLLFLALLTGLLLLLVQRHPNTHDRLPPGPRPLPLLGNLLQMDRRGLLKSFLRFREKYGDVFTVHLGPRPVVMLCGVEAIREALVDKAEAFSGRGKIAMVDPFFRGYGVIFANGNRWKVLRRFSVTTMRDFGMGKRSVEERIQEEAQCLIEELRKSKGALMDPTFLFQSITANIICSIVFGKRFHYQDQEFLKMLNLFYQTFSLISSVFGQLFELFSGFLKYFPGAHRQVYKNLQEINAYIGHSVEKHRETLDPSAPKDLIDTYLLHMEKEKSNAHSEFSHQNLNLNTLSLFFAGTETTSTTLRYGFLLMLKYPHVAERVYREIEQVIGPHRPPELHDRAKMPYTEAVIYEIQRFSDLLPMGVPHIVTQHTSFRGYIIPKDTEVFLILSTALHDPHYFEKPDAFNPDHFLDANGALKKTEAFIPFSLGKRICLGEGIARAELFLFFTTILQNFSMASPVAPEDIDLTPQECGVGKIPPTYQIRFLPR

[11] = target: T2, Nuclear receptor subfamily 1 group I member 2; experiment: Transactivation of human PXR expressed in HepG2 cells at 2 uM after 24 hrs by luciferase reporter gene assay relative to rifampin; type: cell-based; conditions: hepg2, 24 h; summary of the method: as §1
[12] = target: T4, RAF proto-oncogene serine/threonine-protein kinase; experiment: Inhibition of RAF1 at 1 uM relative to control
[13] = target: T1, Mitogen-activated protein kinase 11; experiment: Inhibition of p38beta at 1 uM relative to control
[14] = target: Mitogen-activated protein kinase 14 (Homo sapiens, UniProt Q16539); experiment: Inhibition of p38alpha at 1 uM relative to control
[15] = target: T1, Mitogen-activated protein kinase 11; experiment: Inhibition of p38beta

T1 sequence (Q15759 whole entry): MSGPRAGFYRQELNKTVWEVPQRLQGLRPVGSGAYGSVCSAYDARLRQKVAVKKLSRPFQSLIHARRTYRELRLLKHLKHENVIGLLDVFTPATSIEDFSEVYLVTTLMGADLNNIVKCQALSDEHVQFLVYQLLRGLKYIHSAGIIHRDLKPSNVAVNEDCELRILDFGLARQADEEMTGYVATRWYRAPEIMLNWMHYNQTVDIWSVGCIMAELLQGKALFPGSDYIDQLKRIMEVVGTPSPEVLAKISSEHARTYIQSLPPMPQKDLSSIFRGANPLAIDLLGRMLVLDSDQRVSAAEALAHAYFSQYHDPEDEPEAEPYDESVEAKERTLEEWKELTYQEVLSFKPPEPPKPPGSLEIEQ
T4 sequence (P04049 whole entry): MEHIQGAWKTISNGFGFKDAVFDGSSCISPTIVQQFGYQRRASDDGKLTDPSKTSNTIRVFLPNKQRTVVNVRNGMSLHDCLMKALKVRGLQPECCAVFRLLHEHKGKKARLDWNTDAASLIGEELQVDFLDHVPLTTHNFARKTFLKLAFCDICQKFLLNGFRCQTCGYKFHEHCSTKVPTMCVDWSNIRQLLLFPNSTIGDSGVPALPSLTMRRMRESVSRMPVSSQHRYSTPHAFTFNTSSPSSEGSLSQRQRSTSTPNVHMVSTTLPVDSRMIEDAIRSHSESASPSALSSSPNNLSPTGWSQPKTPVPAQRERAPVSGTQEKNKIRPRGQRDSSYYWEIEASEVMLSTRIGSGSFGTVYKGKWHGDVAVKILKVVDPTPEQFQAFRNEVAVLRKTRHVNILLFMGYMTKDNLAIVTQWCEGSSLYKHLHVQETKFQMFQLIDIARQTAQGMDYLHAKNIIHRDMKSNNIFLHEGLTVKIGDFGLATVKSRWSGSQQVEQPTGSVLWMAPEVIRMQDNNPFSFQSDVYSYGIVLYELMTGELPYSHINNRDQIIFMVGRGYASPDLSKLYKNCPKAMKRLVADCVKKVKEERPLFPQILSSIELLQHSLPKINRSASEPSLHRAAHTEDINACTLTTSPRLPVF
Mitogen-activated protein kinase 14, sequence (Q16539 whole entry): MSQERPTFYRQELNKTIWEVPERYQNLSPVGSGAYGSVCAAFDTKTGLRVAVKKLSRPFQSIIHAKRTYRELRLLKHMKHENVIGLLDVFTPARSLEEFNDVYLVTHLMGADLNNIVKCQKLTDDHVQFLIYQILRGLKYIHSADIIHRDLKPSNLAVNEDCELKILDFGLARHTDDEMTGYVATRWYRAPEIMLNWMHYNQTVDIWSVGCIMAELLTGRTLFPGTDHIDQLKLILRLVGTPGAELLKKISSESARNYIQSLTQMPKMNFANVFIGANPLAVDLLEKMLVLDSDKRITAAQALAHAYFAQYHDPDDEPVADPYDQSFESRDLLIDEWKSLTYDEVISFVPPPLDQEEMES
Cytochrome P450 2D6, sequence (P10635 whole entry): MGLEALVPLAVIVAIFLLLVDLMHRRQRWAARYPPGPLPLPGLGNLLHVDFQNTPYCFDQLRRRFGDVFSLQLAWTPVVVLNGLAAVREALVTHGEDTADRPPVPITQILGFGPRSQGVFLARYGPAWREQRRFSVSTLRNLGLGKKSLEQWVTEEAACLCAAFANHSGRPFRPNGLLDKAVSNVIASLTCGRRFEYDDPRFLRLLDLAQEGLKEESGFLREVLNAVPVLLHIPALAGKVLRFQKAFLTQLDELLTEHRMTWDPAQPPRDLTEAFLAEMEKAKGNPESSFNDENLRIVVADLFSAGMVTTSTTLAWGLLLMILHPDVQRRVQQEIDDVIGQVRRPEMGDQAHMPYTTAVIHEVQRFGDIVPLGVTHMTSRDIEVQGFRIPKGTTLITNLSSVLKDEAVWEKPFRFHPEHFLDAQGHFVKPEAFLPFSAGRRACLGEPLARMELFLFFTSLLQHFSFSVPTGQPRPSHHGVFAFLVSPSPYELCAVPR

Cc1ccc(C(=O)NC2CC2)cc1-c1cc2cnn(-c3c(F)cccc3F)c2n(C)c1=O
Activity (Rattus norvegicus [1]): Dose-dependent effect
ED50 (Rattus norvegicus [1]; 168 h): ≤ 0.01 mg/kg
clearance [2]: 0.22 L/h/kg
pKd [3]: 9.17
Papp A→B (in vitro): 270 nm/s
Activity [4]: 13%
pIC50 (Cytochrome P450 2D6): < 4.60
fraction unbound [5]: 0.087
ED50 (Rattus norvegicus [6]): ≤ 0.01 mg/kg
pKi [7]: 5.46
AUC(0-inf) [8]: 3.99 µg·h/mL
pKd [9]: 5.96
pIC50 (THP-1): 9.22
AUC(0-t) [10]: 180 nM·h
Activity (Cytochrome P450 2B6): Not Active
Activity [11]: 5%
inhibition [12]: < 50%
inhibition [13]: < 50%
inhibition [14]: < 50%
pKi [15]: 8.60
